According to ChEMBL document CHEMBL4219028, “Development of Protein Degradation Inducers of Androgen Receptor by Conjugation of Androgen Receptor Ligands and Inhibitor of Apoptosis Protein Ligands” (J Med Chem, 2018):
Blank lines part the entries; values can stand above or below the compound they belong to. Active and inactive are the calls of the source. No cut-off for these calls is given here.

What was measured:
[1] = biological target: T1, Androgen receptor/Baculoviral IAP repeat-containing protein 2 (Homo sapiens, UniProt P10275+Q13490); assay: Induction of AR/cIAP1 interaction in human 22Rv1 cells assessed as ubiquitin proteasome system mediated androgen receptor protein degradation at 30 uM in presence of methyl (2S)-2-(((2S,3R)-3-amino-2-hydroxy-4-phenylbutanoyl)amino)-4-methylpentanoate after 6 hrs by Western blot analysis; format: cell-based
Method in brief: (§1)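 22Rv1 cells were treated with compound, or with separate ligands (30 μM or 3 μM each), for 6 h. Lysates in SDS buffer (0.1 M Tris pH 8.0, 1% SDS) were normalized by BCA, run on SDS-PAGE and immunoblotted. AR/GAPDH ratio was normalized to vehicle as 100. DC50 is the concentration giving 50% AR reduction; means ± SD, n = 3; t-test against vehicle.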
Target sequence in this assay (Q13490 whole entry, looked up, one chain of several): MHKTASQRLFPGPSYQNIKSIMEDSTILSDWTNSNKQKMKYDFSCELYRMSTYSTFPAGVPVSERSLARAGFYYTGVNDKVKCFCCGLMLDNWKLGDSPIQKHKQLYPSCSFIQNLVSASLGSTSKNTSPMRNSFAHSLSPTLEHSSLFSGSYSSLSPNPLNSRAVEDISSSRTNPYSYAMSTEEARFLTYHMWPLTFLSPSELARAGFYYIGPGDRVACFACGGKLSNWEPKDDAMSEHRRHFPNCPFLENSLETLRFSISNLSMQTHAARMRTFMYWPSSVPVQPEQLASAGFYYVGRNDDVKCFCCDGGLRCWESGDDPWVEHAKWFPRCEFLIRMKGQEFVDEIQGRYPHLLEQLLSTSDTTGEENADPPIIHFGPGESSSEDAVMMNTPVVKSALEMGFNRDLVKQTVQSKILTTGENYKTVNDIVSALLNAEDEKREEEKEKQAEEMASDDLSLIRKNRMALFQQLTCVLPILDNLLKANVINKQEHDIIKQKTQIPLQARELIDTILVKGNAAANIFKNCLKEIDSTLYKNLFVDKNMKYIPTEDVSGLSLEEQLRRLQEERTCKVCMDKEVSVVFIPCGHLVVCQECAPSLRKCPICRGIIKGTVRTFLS

[2] = biological target: T1, Androgen receptor/Baculoviral IAP repeat-containing protein 2; assay: Induction of AR/cIAP1 interaction in human 22Rv1 cells assessed as ubiquitin proteasome system mediated androgen receptor protein degradation at 3 uM in presence of N-((1S)-1-Cyclohexyl-2-((2S)-2-(4-(3-methoxybenzoyl)-1,3-thiazol-2-yl)pyrrolidin-1-yl)-2-oxoethyl)-N2-methyl-L-alaninamide after 6 hrs by Western blot analysis; format: cell-based; method in brief: as §1
Target sequence in this assay (Q13490 whole entry, looked up, one chain of several): as above

Androgen receptor [3] = biological target: T2, Androgen receptor (Homo sapiens, UniProt P10275); assay: Displacement of [17-alpha-methyl-H-3] mibolerone from wild-type androgen receptor (unknown origin) expressed in human Freestyle293F cells measured after 3 hrs; format: cell-based
T2 sequence (P10275 whole entry): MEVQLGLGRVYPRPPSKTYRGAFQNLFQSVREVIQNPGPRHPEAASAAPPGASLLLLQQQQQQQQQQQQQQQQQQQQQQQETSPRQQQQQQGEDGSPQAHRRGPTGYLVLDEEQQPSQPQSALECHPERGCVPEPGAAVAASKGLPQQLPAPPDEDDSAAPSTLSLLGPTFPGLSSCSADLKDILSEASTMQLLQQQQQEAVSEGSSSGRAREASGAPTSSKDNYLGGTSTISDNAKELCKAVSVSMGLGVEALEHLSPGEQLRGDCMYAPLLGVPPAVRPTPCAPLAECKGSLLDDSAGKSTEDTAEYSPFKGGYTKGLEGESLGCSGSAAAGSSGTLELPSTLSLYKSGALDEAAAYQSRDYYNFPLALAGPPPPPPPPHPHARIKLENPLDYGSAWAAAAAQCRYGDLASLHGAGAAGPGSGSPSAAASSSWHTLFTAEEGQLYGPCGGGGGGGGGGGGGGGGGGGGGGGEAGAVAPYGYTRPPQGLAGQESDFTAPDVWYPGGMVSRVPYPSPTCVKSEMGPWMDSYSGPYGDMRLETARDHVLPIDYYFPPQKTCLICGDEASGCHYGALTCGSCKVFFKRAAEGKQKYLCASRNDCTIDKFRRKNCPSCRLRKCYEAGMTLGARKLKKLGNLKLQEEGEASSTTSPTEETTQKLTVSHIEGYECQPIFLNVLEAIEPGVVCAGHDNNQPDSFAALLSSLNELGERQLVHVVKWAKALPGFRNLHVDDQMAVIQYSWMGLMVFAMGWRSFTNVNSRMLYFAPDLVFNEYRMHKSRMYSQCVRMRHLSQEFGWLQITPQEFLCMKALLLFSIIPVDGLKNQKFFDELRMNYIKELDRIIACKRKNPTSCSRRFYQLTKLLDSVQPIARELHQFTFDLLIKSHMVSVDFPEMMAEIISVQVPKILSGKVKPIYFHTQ
Method in brief: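 Wild-type AR was expressed in FreeStyle293F cells (pcDNA3.1, 48 h, 37 °C, 8% CO2). Cells were lysed in TEGM buffer (pH 7.2, molybdate, DTT) by freeze–thaw, and the supernatant from 228,000g spin was used. Lysate was incubated with 3 nM (final) [3H]mibolerone plus compound at 4 °C for 3 h. Bound and free were separated by dextran/charcoal and bound counts gave % inhibition; IC50 from three experiments.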

[4] = biological target: T1, Androgen receptor/Baculoviral IAP repeat-containing protein 2; assay: Induction of AR/cIAP1 interaction in human 22Rv1 cells assessed as ubiquitin proteasome system mediated androgen receptor protein degradation by Western blot analysis
Target sequence in this assay (Q13490 whole entry, one chain of several): as the sequence (Q13490 whole entry, looked up, one chain of several) above

[5] = biological target: T1, Androgen receptor/Baculoviral IAP repeat-containing protein 2; assay: Induction of AR/cIAP1 interaction in human 22Rv1 cells assessed as ubiquitin proteasome system mediated androgen receptor protein degradation at 1 to 3 uM after 6 hrs by Western blot analysis; format: cell-based; method in brief: as §1
Target sequence in this assay (Q13490 whole entry, looked up, one chain of several): as the sequence (Q13490 whole entry, looked up, one chain of several) above

[6] = biological target: T1, Androgen receptor/Baculoviral IAP repeat-containing protein 2; assay: Induction of AR/cIAP1 interaction in human 22Rv1 cells assessed as ubiquitin proteasome system mediated androgen receptor protein degradation after 6 hrs by Western blot analysis; format: cell-based; method in brief: as §1
Target sequence in this assay (Q13490 whole entry, looked up, one chain of several): as the sequence (Q13490 whole entry, looked up, one chain of several) above

[7] = biological target: T1, Androgen receptor/Baculoviral IAP repeat-containing protein 2; assay: Induction of AR/cIAP1 interaction in human 22Rv1 cells assessed as ubiquitin proteasome system mediated androgen receptor protein degradation at 3 uM after 6 hrs by Western blot analysis; format: cell-based; method in brief: as §1
Target sequence in this assay (Q13490 whole entry, looked up, one chain of several): as the sequence (Q13490 whole entry, looked up, one chain of several) above

Androgen receptor [8] = biological target: T2, Androgen receptor; assay: Binding affinity to androgen receptor (unknown origin)
Method in brief: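 Wild-type AR expressed by transfection of FreeStyle293F cells (48 h shaking at 37 °C), then lysed by freeze-thaw in TEGM buffer (pH 7.2, molybdate, DTT). Cleared lysate incubated with [3H]mibolerone (final 3 nM) plus test compound at 4 °C for 3 h. Bound and free separated by dextran/charcoal, bound counted, and % inhibition calculated. IC50 taken from three separate experiments.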

[9] = biological target: T1, Androgen receptor/Baculoviral IAP repeat-containing protein 2; assay: Induction of AR/cIAP1 interaction in human 22Rv1 cells assessed as ubiquitin proteasome system mediated androgen receptor protein degradation at 30 uM after 6 hrs by Western blot analysis; format: cell-based; method in brief: as §1
Target sequence in this assay (Q13490 whole entry, looked up, one chain of several): as the sequence (Q13490 whole entry, looked up, one chain of several) above

[10] = biological target: T1, Androgen receptor/Baculoviral IAP repeat-containing protein 2; assay: Induction of AR/cIAP1 interaction in human 22Rv1 cells assessed as ubiquitin proteasome system mediated androgen receptor protein degradation at 3 uM in presence of 1-benzyl-4-(4-cyanophenyl)-2,5-dimethyl-1H-pyrrole-3-carbonitrile after 6 hrs by Western blot analysis; format: cell-based; method in brief: as §1

Activity [1]: inactive | Activity [2]: inactive
SMILES: Cc1c(C#N)c(-c2ccc(C#N)cc2)c(C)n1Cc1ccccc1

SMILES: CC(C)C[C@H](NC(=O)[C@@H](O)[C@H](N)Cc1ccccc1)C(=O)NCCOCCOCCOCCNC(=O)c1ccc(S(=O)(=O)CC(C)(O)C(=O)Nc2ccc(C#N)c(C(F)(F)F)c2)cc1 (some centres undefined)
IC50 (Androgen receptor [3]): 1100 nM | DC50 [4]: > 30000 nM

Activity [5]: inactive
SMILES: CN[C@@H](C)C(=O)N[C@H](C(=O)N1CCC[C@H]1c1nc(C(=O)c2cccc(OCCOc3cccc(OCCOc4ccc(Cn5c(C)c(C#N)c(-c6ccc(C#N)cc6)c5C)cc4)c3)c2)cs1)C1CCCCC1

Activity [5]: inactive
SMILES: CN[C@@H](C)C(=O)N[C@H](C(=O)N1CCC[C@H]1c1nc(C(=O)c2cccc(OCCOCCOCCOCCOc3ccccc3Cn3c(C)c(C#N)c(-c4ccc(C#N)cc4)c3C)c2)cs1)C1CCCCC1

MED [6]: 20 µM
SMILES: CN[C@@H](C)C(=O)N[C@H](C(=O)N1CCC[C@H]1C(=O)N[C@H](C(=O)NCCOCCOCCOCCNC(=O)c1ccc(Cn2c(C)c(C#N)c(-c3ccc(C#N)cc3)c2C)cc1)C(c1ccccc1)c1ccccc1)C1CCCCC1

Activity [7]: Active
SMILES: CN[C@@H](C)C(=O)N[C@H](C(=O)N1CCC[C@H]1c1nc(C(=O)c2cccc(OCCOCCOCCOCCOCCOc3ccc(Cn4c(C)c(C#N)c(-c5ccc(C#N)cc5)c4C)cc3)c2)cs1)C1CCCCC1

SMILES: Cc1nn(-c2ccc(C#N)c(C(F)(F)F)c2)c(C)c1Cc1ccc(C(=O)NCCOCCOCCOCCNC(=O)[C@H](CC(C)C)NC(=O)[C@@H](O)[C@H](N)Cc2ccccc2)cc1
IC50 (Androgen receptor [3]): 190 nM | DC50 [4]: 11700 nM

SMILES: Cc1c(C#N)c(-c2ccc(C#N)cc2)c(C)n1Cc1ccc(C(=O)O)cc1
IC50 (Androgen receptor [8]): 1.4 nM

MED [6]: 3 µM | Activity [5]: Active
SMILES: CN[C@@H](C)C(=O)N[C@H](C(=O)N1CCC[C@H]1c1nc(C(=O)c2cccc(OCCOCCOCCNC(=O)c3ccc(Cn4c(C)c(C#N)c(-c5ccc(C#N)cc5)c4C)cc3)c2)cs1)C1CCCCC1

Activity [7]: Active
SMILES: CN[C@@H](C)C(=O)N[C@H](C(=O)N1CCC[C@H]1c1nc(C(=O)c2cccc(OCCOCCOCCOc3ccc(Cn4c(C)c(C#N)c(-c5ccc(C#N)cc5)c4C)cc3)c2)cs1)C1CCCCC1

Activity [9]: Active | IC50 (Androgen receptor [3]): 27 nM | MED [6]: 30 µM | DC50 [4]: 21600 nM
SMILES: Cc1c(C#N)c(-c2ccc(C#N)cc2)c(C)n1Cc1ccc(C(=O)NCCOCCOCCOCCNC(=O)[C@H](CC(C)C)NC(=O)[C@@H](O)[C@H](N)Cc2ccccc2)cc1

Activity [5]: Active
SMILES: CN[C@@H](C)C(=O)N[C@H](C(=O)N1CCC[C@H]1c1nc(C(=O)c2cccc(OCCOCCOCCOCCOc3cccc(Cn4c(C)c(C#N)c(-c5ccc(C#N)cc5)c4C)c3)c2)cs1)C1CCCCC1

Activity [5]: inactive
SMILES: CN[C@@H](C)C(=O)N[C@H](C(=O)N1CCC[C@H]1c1nc(C(=O)c2cccc(OCCOc3ccccc3OCCOc3ccc(Cn4c(C)c(C#N)c(-c5ccc(C#N)cc5)c4C)cc3)c2)cs1)C1CCCCC1

IC50 (Androgen receptor [3]): 190 nM | DC50 [4]: 20500 nM
SMILES: Cc1nn(-c2ccc(C#N)c(Cl)c2)c(C)c1CCc1ccc(C(=O)NCCOCCOCCOCCNC(=O)[C@H](CC(C)C)NC(=O)[C@@H](O)[C@H](N)Cc2ccccc2)cc1

Activity [10]: inactive
SMILES: CN[C@@H](C)C(=O)N[C@H](C(=O)N1CCC[C@H]1c1nc(C(=O)c2cccc(OC)c2)cs1)C1CCCCC1

SMILES: Cc1nn(-c2ccc(C#N)c(Cl)c2)c(C)c1CCc1ccc(C(=O)O)cc1
IC50 (Androgen receptor [8]): 53 nM

Activity [5]: Active
SMILES: CN[C@@H](C)C(=O)N[C@H](C(=O)N1CCC[C@H]1c1nc(C(=O)c2cccc(OCCOCCOCCOCCCc3ccc(Cn4c(C)c(C#N)c(-c5ccc(C#N)cc5)c4C)cc3)c2)cs1)C1CCCCC1

Activity [5]: Active
SMILES: CN[C@@H](C)C(=O)N[C@H](C(=O)N1CCC[C@H]1c1nc(C(=O)c2cccc(OCCOCCOCCOCC#Cc3ccc(Cn4c(C)c(C#N)c(-c5ccc(C#N)cc5)c4C)cc3)c2)cs1)C1CCCCC1

Activity [5]: inactive
SMILES: CN[C@@H](C)C(=O)N[C@H](C(=O)N1CCC[C@H]1c1nc(C(=O)c2cccc(OCCOc3ccc(OCCOc4ccc(Cn5c(C)c(C#N)c(-c6ccc(C#N)cc6)c5C)cc4)cc3)c2)cs1)C1CCCCC1

IC50 (Androgen receptor [3]): > 10000 nM | DC50 [4]: > 30000 nM
SMILES: Cc1nn(-c2ccc(C#N)cc2Cl)c(C)c1Cc1ccc(C(=O)NCCOCCOCCOCCNC(=O)[C@H](CC(C)C)NC(=O)[C@@H](O)[C@H](N)Cc2ccccc2)cc1
